In one assay the test system is HL-60. Briefly: Cytotoxic activity against human HL60 cells after 69 hrs by MTT assay. The format is functional, cell-based. Conditions: HL-60, 69 h. Put shortly: (§1)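 Cells were grown in RPMI 1640 with 10% FBS, 2 mM glutamine, penicillin and streptomycin at 37 °C under 5% CO2, then plated. After 24 h, compounds in DMSO were added at 0.39-25 µg/mL, with doxorubicin at 0.01-0.58 µg/mL as positive control. After 69 h, MTT at 0.5 mg/mL was added for 3 h. Formazan was dissolved in DMSO and read at 595 nm. IC50 came from nonlinear regression.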
For orientation: Tetrazolium assays rely on reduction of a dye to a coloured formazan, in cell work by metabolically active cells.

For a further assay, the system named is HCT-8. Kind of assay: Cytotoxic activity against human HCT8 cells after 69 hrs by MTT assay. The format is functional, cell-based. Conditions: HCT-8, 69 h. The procedure, abridged:
as §1

The next assay has as its system SF-295. Kind of assay: Cytotoxic activity against human SF295 cells after 69 hrs by MTT assay. The format is functional, cell-based. Conditions: SF-295, 69 h. Put shortly: as §1
The subject of assay [1] is MDA-MB-435 (Homo sapiens). Briefly: Cytotoxic activity against human MDA-MB-435 cells after 69 hrs by MTT assay. Conditions: MDA-MB-435, 69 h.

Where only a bound is given, the exact number is not on record here.

The term IC50 denotes the midpoint of a concentration-inhibition curve. As to `C=C/C(C)=C/C[C@]1(C)[C@H]2C[C@H](O)C=C3[C@H](OC(C)=O)O[C@@H](OC(C)=O)[C@@]32[C@H](OC(=O)/C=C/c2ccccc2)C[C@@H]1C`, the IC50 (with HL-60; in the assay on HCT-8; with SF-295; in assay [1]) was more than 5 µM in each case.

Regarding `C=C/C(C)=C/C[C@]1(C)[C@H]2C[C@@H](OC(C)=O)C=C3[C@H](OC(C)=O)O[C@@H](OC(C)=O)[C@@]32[C@H](OC(=O)c2ccc(O)cc2)C[C@@H]1C` [CASEOBLIQUIN A], the IC50 (in the assay with HL-60; with HCT-8; with SF-295; in assay [1]) was more than 5 µM throughout.

With `COc1cccc2c1C(=O)c1c(O)c3c(c(O)c1C2=O)C[C@@](O)(C(=O)CO)C[C@@H]3O[C@H]1C[C@H](N)[C@H](O)[C@H](C)O1` [DOXORUBICIN], the IC50 in the assay on HL-60 amounted to 0.07 µM; in the assay with HCT-8, 1.5 µM; with SF-295, 0.75 µM; in assay [1] it was 0.12 µM.

For the origin of these results see ChEMBL document CHEMBL1154325, “Cytotoxic clerodane diterpenoids from Casearia obliqua” (J Nat Prod, 2009).
